Series [1] has as its target Human immunodeficiency virus type 1 reverse transcriptase (Human immunodeficiency virus 1) (UniProt Q72547). As to the kind of experiment: Activity at HIV1 reverse transcriptase measured after 30 mins. Summed up: (§1)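 Pre-steady-state rapid quench with purified WT HIV-1 RT. Quenched with 0.5 M EDTA between 10 ms and 30 min. Products resolved on 7 M urea-16% polyacrylamide gels. Gives kpol and Kd; selectivity = (kpol/Kd)dNTP/(kpol/Kd)NRTI-TP. At least three independent experiments, mean ± SD.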

Series [2] shares this target. The experiment in a line: Ratio of Kpol to Kd for HIV1 reverse transcriptase. Summed up: as §1
Series [3] deals with Human immunodeficiency virus type 1 reverse transcriptase (Human immunodeficiency virus 1, UniProt Q72547). The experiment in a line: Binding affinity to HIV1 reverse transcriptase. A digest of the protocol: as §1
Series [4] has as its target Human immunodeficiency virus type 1 reverse transcriptase (Human immunodeficiency virus 1) (UniProt Q72547). As to the kind of experiment: Selectivity, ratio of Kpol to Kd for dATP to Kpol to Kd for compound at HIV1 reverse transcriptase. A digest of the protocol:
as §1

Series [5] relates to Human immunodeficiency virus 1. As to the kind of experiment: Antiviral activity against HIV1 infected in human HeLa P4/R5 cells assessed as inhibition of viral replication. Format: functional, organism-based. Conditions: Human immunodeficiency virus 1, HeLa. A digest of the protocol:
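Single-cycle assay in P4/R5 HeLa cells carrying an HIV LTR-driven, Tat-activated β-galactosidase gene. Cells kept in phenol red-free DMEM with 10% FBS and 0.5 μg/ml puromycin. Virus stock titred on these cells by threefold endpoint dilution (Reed-Muench). At least three independent experiments.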

Series [6] concerns Human immunodeficiency virus 1. The experiment in a line: Ratio of IC50 for HIV1 harboring reverse transcriptase M184V mutant infected in human HeLa P4/R5 cells to wild type HIV1 infected in human HeLa P4/R5 cells. It is filed as functional. Summed up: (§2)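 Single-replication-cycle assay in P4/R5 cells: HeLa stably carrying a Tat-activated β-galactosidase gene under an HIV LTR promoter, grown in phenol red-free DMEM with 10% FBS and 0.5 μg/ml puromycin. Virus stocks were titred in P4/R5 cells by threefold endpoint dilution (Reed–Muench).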

The subject of series [7] is Human immunodeficiency virus 1. The experiment in a line: Ratio of IC50 for HIV1 harboring reverse transcriptase K65R mutant infected in human HeLa P4/R5 cells to wild type HIV1 infected in human HeLa P4/R5 cells. Format: functional. Summed up:
as §2

Series [8] deals with Human immunodeficiency virus 1. The experiment in a line: Antiviral activity against HIV1 infected in human MT2 cells assessed as inhibition of viral replication. Format: functional, organism-based. Conditions: Human immunodeficiency virus 1, MT2.
Series [9] has as its system Human immunodeficiency virus 1. The experiment in a line: Antiviral activity against HIV1 harboring reverse transcriptase L74V mutant infected in human HeLa P4/R5 cells assessed as inhibition of viral replication. It is filed as functional, organism-based. Conditions: Human immunodeficiency virus 1, HeLa. Summed up: as §2
Series [10] concerns Human immunodeficiency virus 1. As to the kind of experiment: Ratio of IC50 for HIV1 harboring reverse transcriptase L74V mutant infected in human HeLa P4/R5 cells to wild type HIV1 infected in human HeLa P4/R5 cells. It is filed as functional. Summed up: as §2
The test system of series [11] is Human immunodeficiency virus 1. As to the kind of experiment: Antiviral activity against HIV1 harboring reverse transcriptase K65R mutant infected in human HeLa P4/R5 cells assessed as inhibition of viral replication. It is filed as functional, organism-based. Particulars: Human immunodeficiency virus 1, HeLa. Summed up:
as §2

For series [12], the system named is Human immunodeficiency virus 1. As to the kind of experiment: Antiviral activity against HIV1 infected in human PBMC assessed as inhibition of viral replication. Format: functional, organism-based. Summed up: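 PBMC from healthy seronegative donors, isolated on a Ficoll-Hypaque gradient and stimulated with PHA for 2-3 days before infection. At least three independent experiments.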

Series [13] deals with Human immunodeficiency virus 1. As to the kind of experiment: Antiviral activity against HIV1 harboring reverse transcriptase M184V mutant infected in human HeLa P4/R5 cells assessed as inhibition of viral replication. Format: functional, organism-based. Conditions: Human immunodeficiency virus 1, HeLa. A digest of the protocol: as §2
In series [14] the target is Human immunodeficiency virus type 1 reverse transcriptase (Human immunodeficiency virus 1) (UniProt Q72547). The experiment in a line: Selectivity, ratio of Kpol to Kd for TTP to Kpol to Kd for compound at HIV1 reverse transcriptase. A digest of the protocol:
as §1

Series [15] in a line: Cytotoxicity against human CEM cells after 2 to 4 days by MTT assay. Format: cell-based. Particulars: CEM cells (CCRF-CEM). A digest of the protocol: (§3)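 Log-phase cells seeded at 5 × 10³ to 5 × 10⁴ cells/well with 10-fold serial compound dilutions. Incubated 2-4 days; viability read by MTT staining. CC50 from concentration-response curves by the median effect method. Mean of at least three independent experiments.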
Background: Formazan colour is commonly taken as a measure of viable cells.

Series [16] relates to Human immunodeficiency virus 1. As to the kind of experiment: Antiviral activity against HIV1 harboring reverse transcriptase diserine insert between residues 69 and 70 infected in human HeLa P4/R5 cells assessed as inhibition of viral replication. Format: functional, organism-based. Conditions: Human immunodeficiency virus 1, HeLa. A digest of the protocol:
as §2

A short description of series [17]: Cytotoxicity against african green monkey Vero cells after 2 to 4 days by MTT assay. Format: cell-based. Conditions: chlorocebus sabaeus. A digest of the protocol: as §3
The test system of series [18] is Human immunodeficiency virus 1. The experiment in a line: Antiviral activity against HIV1 harboring reverse transcriptase M41L/L210W/T215Y mutant infected in human HeLa P4/R5 cells assessed as inhibition of viral replication. Format: functional, organism-based. Conditions: Human immunodeficiency virus 1, HeLa. Summed up:
as §2

Series [19] relates to Human immunodeficiency virus 1. As to the kind of experiment: Antiviral activity against HIV1 harboring reverse transcriptase D67N/K70R/T215F/K219Q mutant infected in human HeLa P4/R5 cells assessed as inhibition of viral replication. Conditions: Human immunodeficiency virus 1, HeLa. Format: functional, organism-based. Summed up:
as §2

A short description of series [20]: Cytotoxicity against human PBMC after 2 to 4 days by MTT assay. Format: cell-based. Summed up:
as §3

Series [21] in a line: Cytotoxicity against human MT2 cells after 2 to 4 days by MTT assay. Format: cell-based. A digest of the protocol: as §3
In series [22] the test system is Human immunodeficiency virus 1. The experiment in a line: Antiviral activity against HIV1 harboring reverse transcriptase Q151M mutant infected in human HeLa P4/R5 cells assessed as inhibition of viral replication. Format: functional, organism-based. Conditions: Human immunodeficiency virus 1, HeLa. Summed up:
as §2

Series [23] has as its system Human immunodeficiency virus 1. The experiment in a line: Antiviral activity against HIV1 harboring reverse transcriptase M41L/D67N/K70R/T215F/K219Q mutant infected in human HeLa P4/R5 cells assessed as inhibition of viral replication. Format: functional, organism-based. Conditions: Human immunodeficiency virus 1, HeLa. A digest of the protocol: as §2
Series [24] deals with Human immunodeficiency virus 1. The experiment in a line: Antiviral activity against HIV1 harboring reverse transcriptase M41L/D67N/K70R/L210W/T215Y/K219Q mutant infected in human HeLa P4/R5 cells assessed as inhibition of viral replication. It is filed as functional, organism-based. Particulars: Human immunodeficiency virus 1, HeLa. A digest of the protocol: as §2
Series [25] can be described thus: Cytotoxicity against human HeLa P4/R5 cells.
Series [26] addresses Human immunodeficiency virus type 1 reverse transcriptase (Human immunodeficiency virus 1) (UniProt Q72547). As to the kind of experiment: Selectivity, ratio of Kpol to Kd for dGTP to Kpol to Kd for compound at HIV1 reverse transcriptase. A digest of the protocol:
as §1

The target is the same in series [27]. As to the kind of experiment: Selectivity, ratio of Kpol to Kd for dCTP to Kpol to Kd for compound at HIV1 reverse transcriptase. Summed up: as §1

pIC50, pKd: −log10 of the molar value.

For orientation: pKd means −log10 of the Kd, conventionally taken in molar units. What is called pIC50 is −log10 of the IC50, conventionally taken in molar units. Usually CC50 stands for the concentration at which the toxic effect on the cells reaches its halfway point.

Regarding `Nc1nc2c(ncn2[C@H]2C[C@H](O)[C@@H](COP(=O)(O)OP(=O)(O)OP(=O)(O)O)O2)c(=O)[nH]1` [DEOXYGUANOSINE TRIPHOSPHATE], the Activity in series [1] amounted to 7.5 s⁻¹. Besides, the Ratio in series [2] is 1.8 µM⁻¹ s⁻¹. Moreover, the pKd in series [3] is 5.38.

Consider `Cc1cn([C@H]2C[C@H](O)[C@@H](COP(=O)(O)OP(=O)(O)OP(=O)(O)O)O2)c(=O)[nH]c1=O` [DEOXYTHYMIDINE_TRIPHOSPHATE], for which, in series [1], the Activity amounted to 9.2 s⁻¹. Also, the Ratio in [2] amounted to 4.2 µM⁻¹ s⁻¹. Further, the pKd in series [3] was 5.66.

`Nc1ncnc2c1ncn2[C@H]1CC[C@@H](COP(=O)(O)OP(=O)(O)OP(=O)(O)O)O1` [DDA-TRIPHOSPHATE]: the Activity in series [1] stood at 5.4 s⁻¹. Also, in series [2], the Ratio came out at 1 µM⁻¹ s⁻¹. Moreover, in [4], the Selectivity ratio was found to be 7.5. The molecule also showed a pKd in series [3] of 5.28.

With `O=c1[nH]cnc2c1ncn2[C@H]1CC[C@@H](CO)O1` [DIDANOSINE], the pIC50 in series [5] was 5.64; in series [8], 6.31; in [9], 5.08; in [11] it was 5.20; in series [12] it was 7.00; in [13] it was 5.34. For the same molecule, the “Ratio IC50” value was 2 in series [6], 2.7 in [7] and 3.6 in series [10].

Molecule `Cc1cn([C@H]2C=C[C@@H](COP(=O)(O)OP(=O)(O)OP(=O)(O)O)O2)c(=O)[nH]c1=O` [STAVUDINE TRIPHOSPHATE] displayed an Activity in [1] of 4.3 s⁻¹. In addition, the Ratio in [2] amounted to 1.6 µM⁻¹ s⁻¹. The same molecule gave a pKd in series [3] of 5.57. For the same molecule, the Selectivity ratio in [14] worked out at 2.6.

In the case of `[N-]=[N+]=N[C@H]1C[C@H](n2cnc3c(N)ncnc32)O[C@@H]1COP(=O)(O)OP(=O)(O)OP(=O)(O)O`, the Activity in [1] was determined as 23.2 s⁻¹. For the same molecule, the Ratio in series [2] came to 10.2 µM⁻¹ s⁻¹. Further, the Selectivity ratio in series [4] was determined as 0.7. This molecule also gave a pKd in series [3] of 5.64.

As to `Cc1cn([C@H]2C[C@H](N=[N+]=[N-])[C@@H](CO)O2)c(=O)[nH]c1=O` [ZIDOVUDINE], the pIC50 in [5] was 6.72; in series [16], 3.69; in [8], 7.51; in series [18], 4.98; in series [19] it was 4.92; in series [9] it was 6.68. Moreover, the pIC50 is 6.68 in [11]; 3.67 in [22]; 4.01 in series [23]; 4.23 in [24]; 6.74 in series [13]. The half-maximal cytotoxic concentration (CC50) was 86.2 µM in series [15]; greater than 100 µM in series [17]; greater than 100 µM in [20]; 150 µM in series [21]; greater than 270 µM in series [25].

As for `CC(C)OC(=O)OCOP(=O)(CO[C@H](C)Cn1cnc2c(N)ncnc21)OCOC(=O)OC(C)C.O=C(O)/C=C/C(=O)O` [TENOFOVIR DISOPROXIL FUMARATE], the pIC50 in series [5] is 5.33; in [8] it was 6.27; in series [11] it was 4.94; in [12] it was 7.85. For the same molecule, the “Ratio IC50” value in [7] came to 2.5.

`Nc1nc(=O)c2ncn([C@H]3C=C[C@@H](COP(=O)(O)OP(=O)(O)OP(=O)(O)O)C3)c2[nH]1` (single isomer, unassigned) [CARBOVIR 5'-TRIPHOSPHATE, (-)-] yielded an Activity in series [1] of 0.6 s⁻¹. In [2], the Ratio turned out to be 0.16 µM⁻¹ s⁻¹. Moreover, in [3], the pKd was 5.40. Further, the Selectivity ratio in series [26] came to 11.2.

Consider `Nc1ccn([C@@H]2CS[C@H](COP(=O)(O)OP(=O)(O)OP(=O)(O)O)O2)c(=O)n1`, for which, in series [1], the Activity came to 0.023 s⁻¹. Besides, the Ratio in series [2] was 0.06 µM⁻¹ s⁻¹. In addition, the Selectivity ratio in [27] stood at 17.8.

Source of the values: ChEMBL document CHEMBL1671666, “Anti-human immunodeficiency virus activity, cross-resistance, cytotoxicity, and intracellular pharmacology of the 3'-azido-2',3'-dideoxypurine nucleosides” (Antimicrob Agents Chemother, 2009).
